The record followed here is ChEMBL document CHEMBL1126289, “Analogues of the muscarinic agent 2'-methylspiro[1-azabicyclo[2.2.2]octane-3,4'-[1,3]dioxolane]: synthesis and pharmacology” (J Med Chem, 1992).

The species named for test [1] is Cavia porcellus. Briefly: In vitro agonistic activity on isolated guinea pig ileum. It is filed as functional. The method in brief: (§1)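 Longitudinal ileal muscle strips from male guinea pig were held in Krebs-Henseleit (pH 7.4, carbogen) at 37 °C under about 5 mN tension and recorded isometrically. Single agonist concentrations were added, with washout and rest between each. EC50 was read graphically. Emax was expressed as percent of the carbachol maximum. Low-efficacy agents were estimated from pooled curves of at least two experiments.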

Test [2] addresses T1, Muscarinic acetylcholine receptor M3 (Cavia porcellus, UniProt Q8VH26). Briefly: Compound was evaluated for its binding affinity against muscarinic acetylcholine receptor M3 in guinea pig parotid gland using (-)-[3H]-QNB as radioligand. It is filed as tissue-based. The method, boiled down: (§2)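 Male guinea pig parotid gland homogenate was prepared in 50 mM Na/K phosphate pH 7.4 with 1 mM PMSF (protein ≤0.3 mg/mL). Triplicates were incubated with 2 nM (final) (−)-[3H]QNB at 25 °C for 210 min, with nonspecific binding defined by 10 µM atropine. Samples were separated by centrifugation and counted by scintillation. Ki came from graphical IC50 corrected by the Jacobs method, from 2–3 experiments.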

The species named for test [3] is Cavia porcellus. The test can be described thus: Maximum response relative to that elicited by carbachol in guinea pig ileum was determined. It is filed as functional. The method, boiled down:
as §1

For test [4], the species on record is Cavia porcellus. Briefly: In vitro antagonistic activity on isolated guinea pig urinary bladder. The format is functional. The method in brief:
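Bladder smooth-muscle strips from male guinea pigs (~300 g) in Krebs-Henseleit, pH 7.4, carbogen-gassed, 37 °C, ~5 mN resting tension, stabilized ≥45 min; isometric tension recorded. A control cumulative carbachol curve was run, then washout and ≥15 min rest. A fixed test-compound concentration was incubated 60 min before a second carbachol curve. Carbachol EC50s were read graphically and dose ratios calculated to give KB; 2–8 experiments.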

For test [5], the target named is T1, Muscarinic acetylcholine receptor M3. Briefly: Compound was evaluated for its binding affinity against Muscarinic acetylcholine receptor M3 in guinea pig parotid gland using (-)-[3H]-QNB as radioligand. It is filed as tissue-based. The method, boiled down:
as §2

For test [6] the target is unchanged. Briefly: Compound was evaluated for its binding affinity against muscarinic acetylcholine receptor M3 n guinea pig parotid gland using (-)-[3H]-QNB as radioligand. The format is tissue-based. The method in brief:
as §2

One may read the EC50 as the concentration at which the effect is half-maximal. A low value points to greater potency. Broadly, the Ki is the dissociation constant of the complex between target and ligand, obtained from inhibition or displacement. The low end stands for tighter binding, the high end for weaker binding. By Emax is commonly meant the maximal effect, on the per cent scale that the assay sets. Broadly, the Kb is the equilibrium dissociation constant of an antagonist, usually derived from a functional assay. A lower Kb goes with higher antagonist affinity.

T1 sequence (Q8VH26 whole entry): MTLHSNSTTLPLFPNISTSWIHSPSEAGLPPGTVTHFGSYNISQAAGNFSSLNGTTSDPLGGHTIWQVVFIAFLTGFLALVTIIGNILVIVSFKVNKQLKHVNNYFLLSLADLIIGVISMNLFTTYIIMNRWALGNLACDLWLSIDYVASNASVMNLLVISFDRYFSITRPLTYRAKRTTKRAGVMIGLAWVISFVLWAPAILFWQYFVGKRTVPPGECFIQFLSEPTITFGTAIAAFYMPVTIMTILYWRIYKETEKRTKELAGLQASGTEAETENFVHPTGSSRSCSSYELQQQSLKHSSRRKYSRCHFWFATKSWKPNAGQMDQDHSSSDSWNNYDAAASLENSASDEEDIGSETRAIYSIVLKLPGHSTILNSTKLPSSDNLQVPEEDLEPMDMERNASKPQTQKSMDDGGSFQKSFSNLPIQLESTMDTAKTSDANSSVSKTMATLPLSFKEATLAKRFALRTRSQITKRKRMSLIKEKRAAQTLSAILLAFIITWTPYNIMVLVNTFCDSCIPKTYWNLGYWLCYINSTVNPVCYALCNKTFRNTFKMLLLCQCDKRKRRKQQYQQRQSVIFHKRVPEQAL

Molecule `C[C@H]1CC[C@@]2(CN3CCC2CC3)O1` showed a 50% effective concentration (EC50) in the test filed under Cavia porcellus [1] of 12 µM. This molecule returned a Ki in test [2] of 35 µM. In addition, the maximal effect (Emax) in the test filed under Cavia porcellus [3] turned out to be 29%. The same molecule came in with a Kb in the test filed under Cavia porcellus [4] of 93 µM.
Molecule `C[C@@H]1C[C@@]2(CO1)CN1CCC2CC1` returned an EC50 in the test filed under Cavia porcellus [1] of 12 µM. In test [2], this molecule returned a Ki of 33 µM. In the test filed under Cavia porcellus [3], the maximal response (Emax) is 7%. The Kb in the test filed under Cavia porcellus [4] is 19 µM.
For the molecule `C1OCC2(CN3CCC2CC3)O1` (stereo not given), the EC50 in the test filed under Cavia porcellus [1] turned out to be 100 µM. The same molecule gave an inhibition constant (Ki) in test [2] of 86 µM. The Emax in the test listed under Cavia porcellus [3] was 45%. The molecule also yielded an antagonist equilibrium constant (Kb) in the test filed under Cavia porcellus [4] of 122 µM.
Turning to `C[C@@H]1OC[C@@]2(CN3CCC2CC3)O1`, in the test filed under Cavia porcellus [1], the midpoint of the response, the EC50, lay at 17 µM. This molecule returned an inhibition constant Ki in test [2] of 25 µM. In addition, the maximal effect (Emax) in the test listed under Cavia porcellus [3] came to 24%. The molecule also returned a Kb in the test listed under Cavia porcellus [4] of 13 µM.
In the test filed under Cavia porcellus [1], `C[C@H]1C[C@@]2(CO1)CN1CCC2CC1` gave an EC50 of 150 µM. Also, the inhibition constant Ki in test [5] is 26 µM. In the test filed under Cavia porcellus [3], the Emax stood at 25%. In the test filed under Cavia porcellus [4], this molecule came in with a Kb of 30 µM.
As to `C[C@H]1OC[C@@]2(CN3CCC2CC3)O1`, the 50% effective concentration (EC50) in the test filed under Cavia porcellus [1] turned out to be 6 µM. The molecule further yielded a Ki in test [2] of 15 µM. Also, the maximum response (Emax) in the test filed under Cavia porcellus [3] was 91%. The same molecule came in with an antagonist dissociation constant (Kb) in the test filed under Cavia porcellus [4] of 4.8 µM.
`C[C@@H]1CC[C@@]2(CN3CCC2CC3)O1` yielded an EC50 in the test filed under Cavia porcellus [1] of 30 µM. In test [5], the Ki came to 78 µM. Moreover, in the test filed under Cavia porcellus [3], the Emax stood at 20%. The antagonist dissociation constant (Kb) in the test filed under Cavia porcellus [4] is 90 µM.
`CC1(C)OCC2(CN3CCC2CC3)O1` (stereo not given) showed an EC50 in the test listed under Cavia porcellus [1] of 22 µM. In the test listed under Cavia porcellus [3], this molecule gave an Emax of 14%. Further, the Ki in test [6] is 39 µM. In the test filed under Cavia porcellus [4], this molecule returned an antagonist dissociation constant (Kb) of 41 µM.
Turning to `C[N+](C)(C)CCOC(N)=O` [CARBACHOL], the half-maximal effective concentration (EC50) was 0.17 µM in the test filed under Cavia porcellus [1] and 1.7 µM in the test listed under Cavia porcellus [4]. This molecule displayed an Emax in the test filed under Cavia porcellus [3] of 100%.
